Measured values as given in ChEMBL document CHEMBL5260843 (J Med Chem, 2019).
Active and inactive are the calls of the source. No cut-off for these calls is given here.

Key:
[1] = molecular target: DCN1-like protein 1/NEDD8-conjugating enzyme Ubc12 (Homo sapiens, UniProt Q96GG9); experiment: Inhibition of GST-tagged DCN1 PONY domain (unknown origin)/human N-terminal acetylated UBC12 (1 to 12 residues) protein-protein interaction incubated for 1 hr by HTRF analysis; type: protein assay
MGC-803 [2] = experiment: Inhibition of cullin3 neddylation in UBC/DCN1 overactivated human MGC-803 cells at 0.3 to 10 uM incubated for 24 hrs by Western blot analysis; type: cell-based; settings: dose 0.3-10 µM
How it was run: (§1)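 Cells in 6-well plates were exposed to compound for 24 h. MGC-803 were grown in DMEM and KYSE70 in RPMI 1640, both with 10% FBS at 37 °C and 5% CO2. Lysates were made in RIPA with protease inhibitors and quantified by BCA. 30 μg protein was run on 8% SDS-PAGE and blotted to nitrocellulose. Primary antibodies were applied overnight at 4 °C, then HRP secondaries, with ECL and film detection. GAPDH was the loading control. Run three times.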

MGC-803 [3] = experiment: Induction of ROS generation in human MGC-803 cells at 0.3 uM incubated for 24 hrs by DCFH-DA staining based flow cytometry analysis (reference value: 1.4%); type: functional
Cullin-5 (Homo sapiens) = molecular target: T1, Cullin-5 (Homo sapiens) (UniProt Q93034); experiment: Inhibition of cullin5 neddylation in UBC/DCN1 overactivated human MGC-803 cells at 0.3 to 10 uM incubated for 24 hrs by Western blot analysis; type: cell-based; settings: dose 0.3-10 µM; how it was run: as §1
T1 sequence (whole entry): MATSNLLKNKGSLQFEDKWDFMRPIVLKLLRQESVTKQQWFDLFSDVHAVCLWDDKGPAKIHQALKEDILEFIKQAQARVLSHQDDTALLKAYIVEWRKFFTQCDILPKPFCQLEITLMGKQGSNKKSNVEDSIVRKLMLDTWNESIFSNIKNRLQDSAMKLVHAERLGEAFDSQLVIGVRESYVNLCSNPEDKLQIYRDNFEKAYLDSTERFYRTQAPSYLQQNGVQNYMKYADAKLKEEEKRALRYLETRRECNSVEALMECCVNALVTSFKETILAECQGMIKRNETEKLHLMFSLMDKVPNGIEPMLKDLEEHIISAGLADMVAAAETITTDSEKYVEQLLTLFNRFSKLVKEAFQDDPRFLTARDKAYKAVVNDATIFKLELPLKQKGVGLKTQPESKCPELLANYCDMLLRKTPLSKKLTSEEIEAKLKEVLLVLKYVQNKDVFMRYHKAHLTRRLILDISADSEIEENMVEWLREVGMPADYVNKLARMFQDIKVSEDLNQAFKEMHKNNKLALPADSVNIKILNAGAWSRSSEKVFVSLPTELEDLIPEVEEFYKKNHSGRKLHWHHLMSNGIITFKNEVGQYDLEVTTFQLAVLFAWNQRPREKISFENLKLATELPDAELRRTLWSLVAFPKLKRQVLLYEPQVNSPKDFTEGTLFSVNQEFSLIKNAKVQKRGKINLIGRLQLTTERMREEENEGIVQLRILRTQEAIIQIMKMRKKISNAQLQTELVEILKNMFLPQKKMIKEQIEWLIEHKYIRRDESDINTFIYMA

MGC-803 [4] = experiment: Inhibition of cullin2 neddylation in UBC/DCN1 overactivated human MGC-803 cells at 0.3 to 10 uM incubated for 24 hrs by Western blot analysis; type: cell-based; settings: dose 0.3-10 µM; how it was run: as §1
Cullin-4A (Homo sapiens) = Cullin-4A (Homo sapiens) (UniProt Q13619); experiment: Inhibition of cullin4A neddylation in UBC/DCN1 overactivated human MGC-803 cells at 0.3 to 10 uM incubated for 24 hrs by Western blot analysis; type: cell-based; settings: dose 0.3-10 µM; how it was run: as §1
MGC-803 [5] = experiment: Induction of ROS generation in human MGC-803 cells at 3 uM incubated for 24 hrs by DCFH-DA staining based flow cytometry analysis (reference value: 1.4%); type: functional
MGC-803 [6] = experiment: Induction of ROS generation in human MGC-803 cells at 1 uM incubated for 24 hrs by DCFH-DA staining based flow cytometry analysis (reference value: 1.4%); type: functional
Cullin-4B (Homo sapiens) = Cullin-4B (Homo sapiens) (UniProt Q13620); experiment: Inhibition of cullin4B neddylation in UBC/DCN1 overactivated human MGC-803 cells at 0.3 to 10 uM incubated for 24 hrs by Western blot analysis; type: cell-based; settings: dose 0.3-10 µM; how it was run: as §1
Cullin-1 (Homo sapiens) = Cullin-1 (Homo sapiens) (UniProt Q13616); experiment: Inhibition of cullin1 neddylation in UBC/DCN1 overactivated human MGC-803 cells at 0.3 to 10 uM incubated for 24 hrs by Western blot analysis; type: cell-based; settings: dose 0.3-10 µM; how it was run: as §1
Chain of Cullin-1 (Homo sapiens) (Q13616 whole entry): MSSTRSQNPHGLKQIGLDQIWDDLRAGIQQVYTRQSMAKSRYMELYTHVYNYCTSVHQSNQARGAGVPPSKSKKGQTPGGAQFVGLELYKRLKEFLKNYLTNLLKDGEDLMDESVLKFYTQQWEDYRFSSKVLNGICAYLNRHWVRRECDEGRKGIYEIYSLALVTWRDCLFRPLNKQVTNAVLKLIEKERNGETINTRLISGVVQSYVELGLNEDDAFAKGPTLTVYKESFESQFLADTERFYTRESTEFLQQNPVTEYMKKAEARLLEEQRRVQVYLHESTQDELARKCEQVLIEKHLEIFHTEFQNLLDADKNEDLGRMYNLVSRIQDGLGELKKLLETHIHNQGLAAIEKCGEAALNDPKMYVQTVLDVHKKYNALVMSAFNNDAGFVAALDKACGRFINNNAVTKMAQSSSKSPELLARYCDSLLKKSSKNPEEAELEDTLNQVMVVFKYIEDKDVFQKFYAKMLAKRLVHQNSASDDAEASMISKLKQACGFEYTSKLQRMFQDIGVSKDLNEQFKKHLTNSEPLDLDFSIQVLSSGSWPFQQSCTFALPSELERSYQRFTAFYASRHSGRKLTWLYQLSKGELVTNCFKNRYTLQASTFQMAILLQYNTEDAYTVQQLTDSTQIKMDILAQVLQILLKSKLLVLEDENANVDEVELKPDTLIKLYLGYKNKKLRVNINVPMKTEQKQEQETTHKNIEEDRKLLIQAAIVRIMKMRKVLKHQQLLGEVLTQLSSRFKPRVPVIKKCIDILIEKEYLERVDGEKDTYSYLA

Chain of DCN1-like protein 1/NEDD8-conjugating enzyme Ubc12 (Q96GG9 whole entry, the tested form may be a part): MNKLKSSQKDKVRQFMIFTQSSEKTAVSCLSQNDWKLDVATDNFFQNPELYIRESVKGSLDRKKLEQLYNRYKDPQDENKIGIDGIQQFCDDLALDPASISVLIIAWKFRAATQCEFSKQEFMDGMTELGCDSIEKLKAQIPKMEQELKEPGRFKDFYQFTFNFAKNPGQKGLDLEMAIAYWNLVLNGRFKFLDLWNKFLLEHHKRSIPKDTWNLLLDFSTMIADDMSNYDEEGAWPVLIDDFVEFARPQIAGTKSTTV
Chain of DCN1-like protein 1/NEDD8-conjugating enzyme Ubc12 (P61081 whole entry, further chain, the tested form may be a part): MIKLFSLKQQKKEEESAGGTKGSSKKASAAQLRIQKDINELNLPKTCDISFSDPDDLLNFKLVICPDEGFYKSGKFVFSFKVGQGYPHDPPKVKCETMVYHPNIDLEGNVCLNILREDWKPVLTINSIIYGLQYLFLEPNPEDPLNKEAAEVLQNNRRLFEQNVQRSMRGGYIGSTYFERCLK
Chain of Cullin-4B (Homo sapiens) (Q13620 whole entry): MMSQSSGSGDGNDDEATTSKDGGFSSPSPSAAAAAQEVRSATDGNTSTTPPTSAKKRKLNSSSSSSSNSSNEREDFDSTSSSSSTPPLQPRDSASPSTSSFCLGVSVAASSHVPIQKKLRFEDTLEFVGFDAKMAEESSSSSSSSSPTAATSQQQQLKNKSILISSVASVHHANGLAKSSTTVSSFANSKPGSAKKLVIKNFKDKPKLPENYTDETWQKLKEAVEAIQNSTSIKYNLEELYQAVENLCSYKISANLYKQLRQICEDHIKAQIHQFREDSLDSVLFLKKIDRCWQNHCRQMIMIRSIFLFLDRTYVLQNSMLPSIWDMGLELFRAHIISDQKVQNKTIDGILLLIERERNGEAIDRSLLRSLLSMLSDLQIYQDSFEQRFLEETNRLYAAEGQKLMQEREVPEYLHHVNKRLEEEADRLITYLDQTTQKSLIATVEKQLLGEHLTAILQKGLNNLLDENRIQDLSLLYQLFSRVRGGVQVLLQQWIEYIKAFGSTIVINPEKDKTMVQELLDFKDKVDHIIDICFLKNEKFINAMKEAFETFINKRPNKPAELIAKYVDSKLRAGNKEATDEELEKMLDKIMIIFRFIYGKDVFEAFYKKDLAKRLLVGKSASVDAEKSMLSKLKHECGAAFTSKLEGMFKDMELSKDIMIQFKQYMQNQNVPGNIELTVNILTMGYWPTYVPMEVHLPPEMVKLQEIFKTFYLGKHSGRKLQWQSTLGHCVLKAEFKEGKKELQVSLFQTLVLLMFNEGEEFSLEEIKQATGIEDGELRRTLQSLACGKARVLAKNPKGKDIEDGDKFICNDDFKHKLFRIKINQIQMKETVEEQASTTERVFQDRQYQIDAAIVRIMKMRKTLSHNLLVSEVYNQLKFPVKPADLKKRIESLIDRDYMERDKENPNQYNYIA
Chain of Cullin-4A (Homo sapiens) (Q13619 whole entry): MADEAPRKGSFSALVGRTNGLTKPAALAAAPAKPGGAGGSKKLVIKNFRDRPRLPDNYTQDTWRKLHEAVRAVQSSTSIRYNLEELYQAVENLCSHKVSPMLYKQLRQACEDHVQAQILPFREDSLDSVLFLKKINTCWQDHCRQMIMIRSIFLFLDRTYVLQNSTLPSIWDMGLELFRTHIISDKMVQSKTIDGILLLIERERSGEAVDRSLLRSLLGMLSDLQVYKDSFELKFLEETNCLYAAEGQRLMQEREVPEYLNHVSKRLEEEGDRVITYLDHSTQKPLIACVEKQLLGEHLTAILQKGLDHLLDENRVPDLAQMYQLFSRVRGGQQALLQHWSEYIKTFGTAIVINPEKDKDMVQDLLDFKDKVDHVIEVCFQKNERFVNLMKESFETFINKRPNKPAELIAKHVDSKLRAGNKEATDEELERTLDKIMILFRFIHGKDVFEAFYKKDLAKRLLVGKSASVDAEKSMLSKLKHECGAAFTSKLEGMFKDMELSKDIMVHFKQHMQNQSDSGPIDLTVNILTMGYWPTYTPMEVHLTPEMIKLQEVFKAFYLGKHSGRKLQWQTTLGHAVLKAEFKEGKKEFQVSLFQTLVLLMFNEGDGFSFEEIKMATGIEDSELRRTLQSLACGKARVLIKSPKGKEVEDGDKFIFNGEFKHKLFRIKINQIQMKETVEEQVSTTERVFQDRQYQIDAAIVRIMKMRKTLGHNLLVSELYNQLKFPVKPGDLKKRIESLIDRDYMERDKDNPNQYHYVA

Row | IC50 [1] [nM] | Compound | also measured
1 | 15800 | c1ccc(-c2cc(Sc3nnnn3-c3ccccc3)n3ncnc3n2)cc1 | 
2 | 706 | CCc1cc(Sc2nnnn2CCN(C)C)n2ncnc2n1 | 
3 | 39 | Cc1cc(Sc2nnnn2CCN(C)C)n2nc(SCc3ccc([N+](=O)[O-])cc3)nc2n1 | 
4 | 209 | Cc1cc(Sc2nnnn2CCN(C)C)n2nc(SCc3cccc4ccccc34)nc2n1 | 
5 | 137 | C=CCSc1nc2nc(C)cc(Sc3nnnn3CCN(C)C)n2n1 | 
6 | 24 | Cc1cc(Sc2nnnn2CCN(C)C)n2nc(SCc3ccccc3[N+](=O)[O-])nc2n1 | 
7 | 59 | Cc1cc(Sc2nnnn2CCN(C)C)n2nc(SCC3CC3)nc2n1 | 
8 | 22 | Cc1cc(Sc2nnnn2CCN(C)C)n2nc(SCc3ccc(F)c(Cl)c3)nc2n1 | 
9 | 4210 | Cc1cc(Sc2nnnn2CCN(C)C)n2nccc2n1 | 
10 | 17 | Cc1cc(Sc2nnnn2CCN(C)C)n2nc(SCc3ccc(Cl)c(F)c3)nc2n1 | 
11 | 352 | CCc1cc(Sc2nnnn2CCN(C)C)n2nc(SCc3ccccc3)nc2n1 | 
12 | 79 | C#CCSc1nc2nc(-c3ccccc3)cc(Sc3nnnn3CCN(C)C)n2n1 | 
13 | 22 | Cc1cc(Sc2nnnn2CCN(C)C)n2nc(SCc3ccccc3)nc2n1 | 
14 | 1360 | CC(C)c1cc(Sc2nnnn2CCN(C)C)n2ncnc2n1 | 
15 | > 50000 | CCCCCc1c(C)nc2nc(SCc3ccc(Cl)cc3)nn2c1Sc1nnnn1CCN(C)C.Cl | inhibition (MGC-803 [2]): inactive; Activity (MGC-803 [3]): 2.5%; inhibition (Cullin-5 (Homo sapiens)): inactive; inhibition (MGC-803 [4]): inactive; inhibition (Cullin-4A (Homo sapiens)): inactive; Activity (MGC-803 [5]): 0.7%; Activity (MGC-803 [6]): 2.6%; inhibition (Cullin-4B (Homo sapiens)): inactive; inhibition (Cullin-1 (Homo sapiens)): inactive
16 | 130 | CN(C)CCn1nnnc1Sc1cc(-c2ccccc2)nc2ncnn12 | 
17 | 195 | Cc1cc(Sc2nnnn2CCN(C)C)n2nc(SCc3cccc(Br)c3)nc2n1 | 
18 | 438 | Cc1cc(Sc2nnnn2CCN(C)C)n2nc(SCCc3ccccc3)nc2n1 | 
19 | 214 | CCCSc1nc2nc(C)cc(Sc3nnnn3CCN(C)C)n2n1 | 
20 | 290 | CN(C)CCn1nnnc1Sc1cc(-c2ccccc2)nc2nc(SCc3ccccc3)nn12 | 
21 | 309 | Cc1cc(Sc2nnnn2CCN(C)C)n2nc(SCc3cc(=O)oc4c3ccc3ccccc34)nc2n1 | 
22 | 61 | CN(C)CCn1nnnc1Sc1c2c(nc3ncnn13)CCC2 | 
23 | 186 | Cc1cc(Sc2nnnn2CCN(C)C)n2nc(SCc3ccc(C(F)(F)F)cc3)nc2n1 | 
